Active and inactive are the calls of the source. The rule behind the calls is not given here.
How the values were obtained:
[1] = Displacement of 125I-Ang2 from AT1 receptor in SPF Sprague-Dawley rat vascular smooth muscle cell membranes after 150 mins by gamma counting method
In short: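 Primary aortic VSMCs from SPF Sprague-Dawley rats, obtained by explant culture in DMEM/10% FBS and identified by SM α-actin staining; passages 3–6. Whole cells (10^6/well) incubated with 125I-Ang II (diluted to 0.2 nM) and compound at final 10^-12–10^-6 M, 4 °C for 150 min. Washed, lysed in 0.1 M NaOH, γ-counted. IC50 from nonlinear fit of competition curves.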

Rattus norvegicus [2] = assay: Antihypertensive activity in spontaneous hypertensive rat model assessed as reduction in mean blood pressure at 15 mg/kg, po measured up to 24 hrs; format: functional, organism-based
In short: (§1)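 Male SHRs (250 ± 20 g) were randomized, 6 per group. Compound was suspended in 0.5% sodium carboxymethyl cellulose and given orally; vehicle-only negative control. Mean blood pressure was calculated as (SBP − DBP)/3 + DBP from systolic and diastolic readings over the time course. Data are mean ± SD, with p < 0.05 taken as significant.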

Rattus norvegicus [3] = assay: Antihypertensive activity in spontaneous hypertensive rat model assessed as reduction in mean blood pressure at 15 mg/kg, po after 12 hrs; format: functional, organism-based; in short: as §1
Rattus norvegicus [4] = assay: Antihypertensive activity in spontaneous hypertensive rat model assessed as reduction in mean blood pressure at 15 mg/kg, po after 3 hrs; format: functional; in short: as §1

Row | SMILES | IC50 [1] | Ki [1] | Activity (Rattus norvegicus [2]) | Activity (Rattus norvegicus [3]) | Activity (Rattus norvegicus [4])
1 | CCCCC1=NC2(CCCC2)C(=O)N1Cc1ccc(-c2ccccc2-c2nnn[nH]2)cc1 [IRBESARTAN] | 1.46 nM | 1.05 nM | Active | – | –
2 | CCCC1=NC2(CCCC2)C(=O)N1Cc1ccc2c(ccn2-c2ccccc2-c2nnn[nH]2)c1 | 7.04 nM | 5.07 nM | Active | – | –
3 | CCCCCC1=NC2(CCCC2)C(=O)N1Cc1ccc2c(ccn2-c2ccccc2-c2nnn[nH]2)c1 | 5.33 nM | 3.42 nM | Active | – | –
4 | CCCCCCC1=NC2(CCCC2)C(=O)N1Cc1ccc2c(ccn2-c2ccccc2-c2nnn[nH]2)c1 | 6.15 nM | 4.67 nM | – | – | –

Now from value to molecule, other results behind:

Row | IC50 [1] | SMILES | Ki [1] | Activity (Rattus norvegicus [2]) | Activity (Rattus norvegicus [3]) | Activity (Rattus norvegicus [4])
5 | 6.15 nM | CCCCCC1=NC2(CCCC2)C(=O)N1Cc1cccc2c1ccn2-c1ccccc1-c1nnn[nH]1 | 4.67 nM | Active | – | –
6 | 7.75 nM | CCCC1=NC2(CCCC2)C(=O)N1Cc1cccc2c1ccn2-c1ccccc1-c1nnn[nH]1 | 5.61 nM | Active | – | –
7 | 3.05 nM | CCCCC1=NC2(CCCC2)C(=O)N1Cc1cccc2c1ccn2-c1ccccc1-c1nnn[nH]1 | 2.21 nM | – | Active | 40.57 mmHg
